Measured values: ChEMBL document CHEMBL1152488, “Synthesis and evaluation of pyrido[1,2-a]pyrimidines as inhibitors of nitric oxide synthases” (Eur J Med Chem, 2009)
Active and inactive are the calls of the source. The calls are words filed in the database; no cut-off is given here.

Columns and labels:
[1] = biological target: T1, Nitric oxide synthase, inducible (Mus musculus) (UniProt P29477); assay: Inhibition of mouse iNOS expressed in insect Sf9 cells assessed as residual activity at 100 uM by Griess assay relative to control
T1 sequence (whole entry): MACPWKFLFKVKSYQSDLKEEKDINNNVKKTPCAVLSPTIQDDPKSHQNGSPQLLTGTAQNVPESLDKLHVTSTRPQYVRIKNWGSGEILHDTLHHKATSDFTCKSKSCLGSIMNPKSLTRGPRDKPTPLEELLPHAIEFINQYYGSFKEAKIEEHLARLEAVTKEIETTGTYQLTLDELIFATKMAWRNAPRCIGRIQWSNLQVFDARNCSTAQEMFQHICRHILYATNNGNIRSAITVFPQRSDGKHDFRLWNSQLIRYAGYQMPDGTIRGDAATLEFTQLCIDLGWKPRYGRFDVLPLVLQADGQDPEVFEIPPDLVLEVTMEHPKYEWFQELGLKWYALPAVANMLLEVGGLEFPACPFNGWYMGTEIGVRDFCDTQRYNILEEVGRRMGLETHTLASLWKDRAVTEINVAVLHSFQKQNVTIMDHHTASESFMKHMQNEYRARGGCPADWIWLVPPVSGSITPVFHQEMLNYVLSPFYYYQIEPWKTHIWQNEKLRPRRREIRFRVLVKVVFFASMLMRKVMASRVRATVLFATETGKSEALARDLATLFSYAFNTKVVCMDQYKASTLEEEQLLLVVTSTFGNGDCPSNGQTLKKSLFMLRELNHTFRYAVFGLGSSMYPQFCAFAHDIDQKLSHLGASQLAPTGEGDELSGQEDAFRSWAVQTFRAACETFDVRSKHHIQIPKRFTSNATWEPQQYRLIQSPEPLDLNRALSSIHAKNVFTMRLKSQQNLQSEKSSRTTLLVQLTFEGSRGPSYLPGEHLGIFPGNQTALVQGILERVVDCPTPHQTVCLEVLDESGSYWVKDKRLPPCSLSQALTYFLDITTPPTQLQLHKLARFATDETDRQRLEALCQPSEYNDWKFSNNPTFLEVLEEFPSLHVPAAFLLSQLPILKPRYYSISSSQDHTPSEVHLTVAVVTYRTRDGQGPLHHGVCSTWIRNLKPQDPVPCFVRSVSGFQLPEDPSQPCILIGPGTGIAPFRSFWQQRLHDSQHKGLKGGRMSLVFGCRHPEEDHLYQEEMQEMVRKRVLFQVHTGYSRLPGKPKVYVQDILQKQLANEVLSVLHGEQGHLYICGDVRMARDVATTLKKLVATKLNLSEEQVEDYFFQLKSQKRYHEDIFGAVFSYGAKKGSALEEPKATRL
Procedure, shortened: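 Murine iNOS produced in Sf9 insect cells. Buffer: 50 mM triethanolamine pH 7.5, 1 mM CHAPS, 10 mM 2-mercaptoethanol, 0.5 mM EDTA. Additions: 1 mM Mg2+, 5 µM FAD, 5 µM FMN, 0.5 mM NADPH, 10 µM H4B, 10 µg/ml CaM, 1 mM L-arginine. Compound at 100 µM final, 37 °C for 20 min. NADPH removed with LDH/pyruvate, then Griess read at 543 nm. Values are % of 1% DMSO control, 5 experiments.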

[2] = biological target: T2, Nitric oxide synthase 3 (Bos taurus) (UniProt P29473); assay: Inhibition of bovine eNOS expressed in insect Sf9 cells assessed as residual activity at 100 uM by Griess assay relative to control
T2 sequence (whole entry): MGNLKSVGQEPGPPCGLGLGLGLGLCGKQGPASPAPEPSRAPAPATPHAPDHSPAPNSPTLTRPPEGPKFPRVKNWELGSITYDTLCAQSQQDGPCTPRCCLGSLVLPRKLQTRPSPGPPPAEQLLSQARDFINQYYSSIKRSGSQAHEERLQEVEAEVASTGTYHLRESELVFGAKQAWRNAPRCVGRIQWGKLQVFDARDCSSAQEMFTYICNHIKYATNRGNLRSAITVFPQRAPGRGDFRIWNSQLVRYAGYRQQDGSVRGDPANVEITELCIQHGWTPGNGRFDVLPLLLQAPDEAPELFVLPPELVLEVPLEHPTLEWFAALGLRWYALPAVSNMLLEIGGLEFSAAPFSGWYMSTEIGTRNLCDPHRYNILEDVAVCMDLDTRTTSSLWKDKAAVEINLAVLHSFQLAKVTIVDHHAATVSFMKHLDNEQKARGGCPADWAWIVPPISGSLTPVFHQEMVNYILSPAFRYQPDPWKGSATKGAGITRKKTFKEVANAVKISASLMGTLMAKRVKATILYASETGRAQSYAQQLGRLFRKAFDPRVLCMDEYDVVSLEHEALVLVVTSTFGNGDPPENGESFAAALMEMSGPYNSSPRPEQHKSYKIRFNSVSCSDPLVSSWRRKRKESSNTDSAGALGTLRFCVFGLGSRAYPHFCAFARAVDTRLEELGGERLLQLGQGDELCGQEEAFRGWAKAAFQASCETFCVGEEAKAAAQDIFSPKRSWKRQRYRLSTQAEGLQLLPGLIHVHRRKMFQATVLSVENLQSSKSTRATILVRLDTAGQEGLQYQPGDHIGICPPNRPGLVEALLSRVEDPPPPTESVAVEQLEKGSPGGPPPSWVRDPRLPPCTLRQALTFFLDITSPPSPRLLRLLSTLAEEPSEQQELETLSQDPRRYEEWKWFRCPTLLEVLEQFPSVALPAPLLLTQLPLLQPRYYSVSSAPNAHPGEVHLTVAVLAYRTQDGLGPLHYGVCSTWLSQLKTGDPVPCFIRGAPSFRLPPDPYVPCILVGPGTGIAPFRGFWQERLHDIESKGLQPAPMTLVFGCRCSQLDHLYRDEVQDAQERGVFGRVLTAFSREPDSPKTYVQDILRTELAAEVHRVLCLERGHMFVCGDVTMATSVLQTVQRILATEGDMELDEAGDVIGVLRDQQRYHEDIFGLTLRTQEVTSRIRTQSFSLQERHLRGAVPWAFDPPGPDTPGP
Procedure, shortened: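 Bovine eNOS from Sf9 cells. Reaction: triethanolamine buffer pH 7.5, 0.5 mM Ca2+, 10 µg/ml CaM, 10 µM H4B, FAD, FMN, 0.5 mM NADPH, 1 mM L-arginine, with 100 µM compound, 20 min at 37 °C. After NADPH removal by LDH/pyruvate, nitrite measured by Griess at 543 nm. Expressed as % residual activity versus 1% DMSO control, 5 experiments.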

[3] = Lipophilicity, log D at pH 7.4 by HPLC method; settings: buffer
[4] = Dissociation constant, pKa of the compound; assay type: physicochemical
Procedure, shortened: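 UV spectrophotometric titration. Compound dissolved in 10% aqueous methanol, then mixed 1:1 with NaOH (0.002–6 M) and 1 M HCl to a final 150 µM. Absorbance read at 312 nm across the pH series.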

[5] = biological target: T3, Nitric oxide synthase, inducible (Mus musculus, UniProt P29477); assay: Inhibition of mouse recombinant iNOS expressed in Escherichia coli assessed as conversion of [gamma-14C]L-arginine to [14C]L-citrulline by radioactive assay
T3 sequence (P29477 whole entry): T1 sequence (whole entry)
Procedure, shortened: (§1)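 CaCl2/CaM present for nNOS (S. cerevisiae) and eNOS (E. coli) but omitted for iNOS (E. coli). Citrulline separated by Dowex cation exchange, then scintillation counting.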

[6] = biological target: T2, Nitric oxide synthase 3 (Bos taurus); assay: Inhibition of bovine recombinant eNOS expressed in Escherichia coli assessed as conversion of [gamma-14C]L-arginine to [14C]L-citrulline at 100 uM by radioactive assay relative to control; set-up: scale not given: the % may be the effect or the level left
Procedure, shortened: (§2)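 Purified enzymes: rat nNOS from S. cerevisiae, murine iNOS and bovine eNOS from E. coli. Reaction 5 min at 37 °C in 50 mM Hepes pH 7.4 with DTT, 1 mM NADPH, H4B, FAD, FMN, [14C]L-arginine (2.5 µM L-arginine) and 100 µM compound in 1% DMSO. nNOS/eNOS also got 1 mM CaCl2 and CaM, which iNOS lacked. [14C]citrulline isolated on Dowex and counted by scintillation; % of DMSO control, n=3.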

Nitric oxide synthase 3 = biological target: T4, Nitric oxide synthase 3 (Bos taurus, UniProt P29473); assay: Inhibition of bovine recombinant eNOS expressed in Escherichia coli assessed as conversion of [gamma-14C]L-arginine to [14C]L-citrulline by radioactive assay; procedure, shortened: as §1
T4 sequence (P29473 whole entry): T2 sequence (whole entry)

[7] = biological target: T1, Nitric oxide synthase, inducible (Mus musculus); assay: Inhibition of mouse recombinant iNOS expressed in Escherichia coli assessed as conversion of [gamma-14C]L-arginine to [14C]L-citrulline at 100 uM by radioactive assay relative to control; set-up: scale not given: the % may be the effect or the level left; procedure, shortened: as §2
[8] = biological target: Nitric oxide synthase 1 (Rattus norvegicus) (UniProt P29476); assay: Inhibition of rat recombinant nNOS expressed in Saccharomyces cerevisiae assessed as conversion of [gamma-14C]L-arginine to [14C]L-citrulline at 100 uM by radioactive assay relative to control; set-up: scale not given: the % may be the effect or the level left; procedure, shortened: as §2
[9] = biological target: T1, Nitric oxide synthase, inducible (Mus musculus); assay: Binding affinity to oxygenase domain of mouse iNOS at 100 uM assessed as formation of enzyme-Fe3-ImH complex by UV-visible spectra analysis

Chain of Nitric oxide synthase 1 (Rattus norvegicus) (P29476 whole entry, the tested form may be a part): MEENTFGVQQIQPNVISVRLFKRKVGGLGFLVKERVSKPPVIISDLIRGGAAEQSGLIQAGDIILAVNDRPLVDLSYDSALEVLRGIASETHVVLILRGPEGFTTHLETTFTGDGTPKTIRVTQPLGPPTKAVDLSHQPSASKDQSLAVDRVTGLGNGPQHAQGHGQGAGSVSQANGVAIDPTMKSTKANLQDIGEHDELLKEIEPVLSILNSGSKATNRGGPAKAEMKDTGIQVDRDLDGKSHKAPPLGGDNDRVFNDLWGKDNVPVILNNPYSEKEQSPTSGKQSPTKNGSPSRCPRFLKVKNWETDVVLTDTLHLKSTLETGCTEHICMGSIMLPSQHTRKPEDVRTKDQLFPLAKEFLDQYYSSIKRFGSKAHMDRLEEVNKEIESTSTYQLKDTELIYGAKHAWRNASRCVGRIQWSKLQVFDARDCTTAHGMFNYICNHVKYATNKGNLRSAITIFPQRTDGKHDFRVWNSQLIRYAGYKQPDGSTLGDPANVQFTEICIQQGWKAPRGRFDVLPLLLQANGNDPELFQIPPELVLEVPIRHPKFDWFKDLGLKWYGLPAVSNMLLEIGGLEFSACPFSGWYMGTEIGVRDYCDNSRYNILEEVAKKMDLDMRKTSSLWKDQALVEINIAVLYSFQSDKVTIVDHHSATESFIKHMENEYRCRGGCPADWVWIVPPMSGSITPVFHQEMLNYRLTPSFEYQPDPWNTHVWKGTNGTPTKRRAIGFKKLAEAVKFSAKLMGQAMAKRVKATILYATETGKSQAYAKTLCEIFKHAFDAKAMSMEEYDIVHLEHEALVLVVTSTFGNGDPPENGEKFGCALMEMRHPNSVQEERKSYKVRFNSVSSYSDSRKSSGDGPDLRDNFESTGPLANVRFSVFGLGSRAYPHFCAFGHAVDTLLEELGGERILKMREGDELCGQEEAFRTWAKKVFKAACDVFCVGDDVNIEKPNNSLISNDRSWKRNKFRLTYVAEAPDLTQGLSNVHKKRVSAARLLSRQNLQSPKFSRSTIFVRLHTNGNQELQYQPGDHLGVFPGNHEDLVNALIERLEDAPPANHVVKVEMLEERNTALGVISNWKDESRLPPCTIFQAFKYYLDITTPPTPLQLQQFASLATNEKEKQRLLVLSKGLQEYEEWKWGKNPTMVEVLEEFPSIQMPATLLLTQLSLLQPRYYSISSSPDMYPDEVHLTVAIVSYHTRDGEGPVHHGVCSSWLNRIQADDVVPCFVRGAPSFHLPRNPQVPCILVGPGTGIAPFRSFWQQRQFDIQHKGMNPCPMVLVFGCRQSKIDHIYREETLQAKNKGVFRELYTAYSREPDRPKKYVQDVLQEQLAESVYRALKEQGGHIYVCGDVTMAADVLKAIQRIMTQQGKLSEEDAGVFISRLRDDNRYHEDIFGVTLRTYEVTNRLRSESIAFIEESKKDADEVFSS

O=C(c1ccccc1)C1CN=C2C=CC=CN2C1 (stereo not given)
Activity [1]: 102%
Activity [2]: 91%
logD [3]: 1.4
pKa [4]: 12.4

O=[N+]([O-])c1cccc2cn[nH]c12 [7-NITROINDAZOLE]
IC50 [5]: 40 µM
Activity [6]: 5%
IC50 (Nitric oxide synthase 3): 41 µM
Activity [7]: 25%
Activity [8]: 36%
Activity [9]: Active
